Source: PubChem (several laboratories)
Shown are actives, neighbours in structure and some others; about 3.3% of the full set was active somewhere.
Myeloid diff MLP = myeloid differentiation induction; ER-HoxA9 myeloid progenitors, lysozyme-GFP differentiation, flow cytometry; calls only at 10 µM; hit rate 1% among 360,000; AID 624256;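 active means normalized GFP-positive differentiation at or above the plate's own cutoff, the solvent-only control mean plus 3 SD; inconclusive means no clear call, values can overlap the other calls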;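 further: cells exposed to compound for four days before flow analysis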
ATG4B inh = ATG4B (human) cysteine protease inhibition | hit rate 0.51% among 340,000 | ATG4B cleavage of LC3-PLA2, NBD-HPC fluorescence, 1 h | inhibition, % at 8.33 µM; in the data active means inhibition above about 40%
Arrestin-AP2 inh = blocks beta-arrestin peptide binding to AP2 adaptin; hit rate 0.31% among 340,000; inhibition, % at 10 µM; FITC-arrestin peptide / GST-AP2 beads, flow cytometry; AP2 beta2 appendage carries R879A mutation; AID 504490;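 active means inhibition above a set limit, near 3 SD of compounds lacking own fluorescence, cut at about 54% in these data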;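 further: plate controls were DMSO wells for no effect and 5 µM unlabelled arrestin peptide for full effect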
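system = GST-tagged AP2 beta2-adaptin appendage (R879A) on 4 µm glutathione beads | reagent = FITC-labelled arrestin peptide probe, 50 nM final | schedule = compound with beads 12 min RT, then probe 1 h RT | signal = HyperCyt-sampled flow cytometry, FL1 channel, ex 488/em 535 nm | read-out = percent response from loss of bead-bound FITC fluorescence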
NRP1-CendR mod = modulators of CendR peptide binding to human neuropilin-1. O14786. FAM-RPARPAR peptide binding to NRP-1, fluorescence polarization. inhibition, % at 25 µM. hit rate 0.85% among 360,000. AID 602438;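 active means inhibition or corrected inhibition above about 18%, plus a signal ratio from 0.5 to 1.5, limit read from the data, passing the limit was not always enough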
ABCB6 inh 2 = blocks the human ABCB6 transporter | K562-ABCB6 porphyrin accumulation, flow cytometry, 1 h; stronger effect = lower value | fluorescence ratio to DMSO, % at 10 µM | hit rate 0.19% among 360,000;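 active means fluorescence ratio to DMSO below 75%, the collection mean minus 3 SD; inconclusive means too few cells collected in the well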;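 further: signal is porphyrin accumulated inside mitochondria; 100% equals median channel fluorescence of DMSO control wells; lower ratio means ABCB6 inhibition with less porphyrin fluorescence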
Target sequence (Q9NP58 whole entry, looked up): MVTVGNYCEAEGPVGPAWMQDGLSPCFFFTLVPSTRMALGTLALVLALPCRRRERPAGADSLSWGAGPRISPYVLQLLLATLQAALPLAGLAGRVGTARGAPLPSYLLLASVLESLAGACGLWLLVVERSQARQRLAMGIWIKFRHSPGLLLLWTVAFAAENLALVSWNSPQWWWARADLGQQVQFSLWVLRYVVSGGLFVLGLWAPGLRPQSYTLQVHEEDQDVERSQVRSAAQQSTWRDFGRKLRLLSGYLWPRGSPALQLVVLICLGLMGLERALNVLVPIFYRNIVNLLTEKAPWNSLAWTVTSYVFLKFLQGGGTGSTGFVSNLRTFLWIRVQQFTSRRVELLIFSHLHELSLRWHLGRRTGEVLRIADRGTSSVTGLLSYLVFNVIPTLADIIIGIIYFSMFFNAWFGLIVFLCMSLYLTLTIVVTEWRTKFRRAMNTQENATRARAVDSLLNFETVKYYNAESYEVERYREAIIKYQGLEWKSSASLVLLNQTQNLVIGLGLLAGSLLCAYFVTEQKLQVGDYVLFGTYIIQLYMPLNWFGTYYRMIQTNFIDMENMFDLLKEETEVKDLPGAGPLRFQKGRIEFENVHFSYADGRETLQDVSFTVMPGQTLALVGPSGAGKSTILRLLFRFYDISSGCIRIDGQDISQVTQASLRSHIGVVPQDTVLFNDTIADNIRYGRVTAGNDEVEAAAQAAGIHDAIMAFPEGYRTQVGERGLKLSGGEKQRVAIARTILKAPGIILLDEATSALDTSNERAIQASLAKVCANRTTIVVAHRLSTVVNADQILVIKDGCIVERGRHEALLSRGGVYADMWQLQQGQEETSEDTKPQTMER
Granule exo inh = blocks lytic granule exocytosis; inhibition, % at 10 µM; hit rate 0.66% among 360,000; TALL-104 LAMP-1 surface exposure, flow cytometry; cells stimulated with thapsigargin and PMA; AID 651702;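 active means inhibition above about 55%, limit read from the data; inconclusive means no clear call, values can overlap the other calls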
The depositor's hits bear a star; i = inactive; ? = inconclusive; / = not tested or not shown; + = active, no number.

SMILES	Myeloid diff MLP	ATG4B inh	Arrestin-AP2 inh	NRP1-CendR mod	ABCB6 inh 2	Granule exo inh
COCCNC(=O)CSc1nc2nn(-c3ccccc3)c(=O)c-2c2n1CCCCC2	i	-5	35	-4	97	-3
Cc1ccc(NC(=O)Nc2ncnc3nc[nH]c23)cc1	i	-5	-4	11	93	-2
COc1ccc(C(=O)Nc2cc(-c3ccccc3)nn2-c2ccccc2F)cc1	+	-12	23	-7	96	14
O=C(CCSc1ccc(Cl)cc1)N1CCN(c2ccc(O)cc2)CC1	+	22	32	6	97	8
CC(=O)C(Cc1cnc(Cl)s1)(Cc1cnc(Cl)s1)C(C)=O	i	-5	-10	-1	105	0
CC(C)c1ccc(-c2nc(N3CCCCC3)[nH]c(=O)c2C#N)cc1	i	-1	24	-3	104	4
O=C(Nc1ccc(F)cc1)c1cc(S(=O)(=O)Nc2ccc(F)cc2)cs1	i	4	23	26*	101	-1
COc1ccc(NC(=O)/C(Cl)=C(/Cl)S(=O)(=O)Cc2ccc(C)cc2)cn1	?	-12	-9	12	89	97*
CCn1nc(C)cc1C(=O)N1CCCC(C(=O)c2ccccc2SC)C1 (stereo unspecified)	+	27	-6	6	86	0
COc1cccc(C(=O)NCC(=O)N/N=C/c2ccc3c(c2)OCO3)c1	i	-3	16	6	73*	18
Cc1ccc(-n2nnnc2CNC(=O)C2CC(=O)N(c3ccccc3)C2)cc1C (stereo unspecified)	i	-8	-14	28*	95	-3
COc1ccc(-c2ccc(OC)c(OC)c2OC)c(OC)c1OC	i	-3	0	20*	98	0
COc1ccc(-c2[nH]ncc2Oc2ccccc2OC)c(O)c1	+	3	5	16	103	-2
Cc1ccncc1C(N)=O	i	-1	13	0	103	-4
N#Cc1ccccc1OCCOCCNC1CCCC1	i	10	3	1	95	-2
Nc1cc2c(cc1N)-c1ccccc1C2	+	-6	17	1	131	-2
CCCS(=O)(=O)N1CCC(C(=O)NC2CCCC(C)C2C)CC1 (stereo unspecified)	i	3	12	26*	105	1
CCNC(=O)c1cccc(NC(=O)CN2C(=O)NC3(CCCCC3)C2=O)c1	i	-10	-6	-9	100	5
COc1ccc(NC(=O)CSc2nnc(NC(C)=O)s2)c([N+](=O)[O-])c1	i	12	22	1	103	-2
Cn1c(-c2sc3cc(C(F)(F)F)cnc3c2-c2ccccn2)n[nH]c1=S	i	2	-19	25*	84	0
CCOc1ccccc1NC(=O)CSc1nnc(Cc2cccn2C)n1-c1ccc(F)cc1	?	-4	3	-8	98	1
CC(C)(C)c1ccc(C(=O)O[C@H]2[C@H](Cc3ccccc3)NS(=O)(=O)[C@H]3C[C@@H]4C=C[C@]23O4)cc1	i	7	27	5	98	1
Cc1c(-n2c(CN3C(=O)c4ccccc4C3=O)nc3ccccc3c2=O)c(=O)n(-c2ccccc2)n1C	i	-2	2	26*	99	-1
COc1ccc(CCNC(=O)c2cc(C3CC3)nc3c2cnn3C(C)C)cc1OC	+	1	17	-5	88	-3
Cc1nc(Nc2ccc(Cl)cc2)c2nnn(Cc3ccccc3)c2n1	i	-10	-8	-7	99	2
SMILES	Myeloid diff MLP	ATG4B inh	Arrestin-AP2 inh	NRP1-CendR mod	ABCB6 inh 2	Granule exo inh
COCC1CCN(C(=O)CC2C(=O)NCCN2Cc2cccc(Oc3ccccc3)c2)CC1 (stereo unspecified)	i	-1	-7	-12	88	2
COC(=O)c1c(N)n(-c2ccc(NC(C)=O)cc2)c2nc3ccccc3nc12	+	6	-8	-20	98	1
Cc1nc(N2CCN(C)CC2)c2c3c(sc2n1)CCCC3	i	1	-7	15	97	2
Cc1nn(-c2ccccc2)c(N)c1Sc1cccc([N+](=O)[O-])c1	i	16	5	2	93	-4
CCCOc1ccc(-c2nc(C#N)c(NCCCn3ccnc3)o2)cc1	i	-3	-3	7	94	4
CCCCNC(=O)c1onc(CSc2ccc(Cl)cc2)c1C(=O)O	i	-10	-3	-10	95	-3
COC(=O)n1c(=O)oc2ccccc21	i	3	4	26*	104	14
NCCCC[C@H]1NC(=O)[C@H](CCC(=O)O)NC(=O)c2cc([N+](=O)[O-])cc(I)c2OCC[C@@H](C(N)=O)NC1=O	/	44*	/	/	/	/
CCN(C(=O)COC(=O)CNC(=O)c1ccc(F)cc1)C1CCS(=O)(=O)C1 (stereo unspecified)	i	-3	0	28*	92	-1
CCc1cc(C(=O)OC)c(NC(=O)c2cc(Br)cs2)s1	i	-1	-2	6	99	-1
COc1ccc(C(=O)OCC(=O)NC2CC2)cc1F	i	3	-8	-12	98	4
COC(=O)CCC(=O)OC1(C)C(=O)C=C2C=C(C3CC3)N(Cc3ccco3)C=C2C1=O (stereo unspecified)	i	-9	8	36*	103	2
CSc1cccc(CN2CCN(CCC(C)C)C(CCO)C2)c1 (stereo unspecified)	i	-8	6	11	91	1
CCOc1ccc(N(CC(=O)N2CCC(Cc3ccccc3)CC2)S(C)(=O)=O)cc1	i	0	8	29*	99	22
CCCN(CCC)CC(O)Cn1cc(/C=C/C(=O)c2ccccc2)c2ccccc21 (stereo unspecified)	i	-2	0	-19	98	92*
Cn1c(=O)c2[nH]c(CN(Cc3ccccc3)Cc3ccccc3)nc2n(C)c1=O	i	-7	3	-11	96	8
O=C(CNc1cccc2ccccc12)N/N=C/c1ccc([N+](=O)[O-])o1	i	-11	20	18	107	-1
COc1ccc(CC(=O)Nc2cccc(S(=O)(=O)N3CCCCCC3)c2)cc1OC	+	-4	4	-5	91	-2
Cc1ccc2[nH]c(C(=O)NN=C3CCCCC3)c(-c3ccccc3)c2c1	+	13	9	6	102	21
OCCC1CCCCN1CC(O)COCc1ccc(Cl)cc1 (stereo unspecified)	i	-4	12	21*	96	9
CCOc1ccc(CN2C(=O)c3ccccc3C2=O)cc1C(=O)Nc1nnc(SCC)s1	i	-2	-7	9	95	2
O=C(O)c1cccc(S(=O)(=O)N2CCN(C(c3ccccc3)c3ccccc3)CC2)c1	i	-2	36	36*	101	1
